Published values gathered from unrelated publications.
Target: Eukaryotic elongation factor 2 kinase (EEF2K, Homo sapiens, UniProt O00418)

SMILES | read-out | action | technique | cells | concentration | endpoint | result
CN(c1ncccc1CNc1nc(Nc2ccc3c(c2)CC(=O)N3)ncc1C(F)(F)F)S(C)(=O)=O | enzyme activity | inhibitor | – | – | 1 µM | inhibition | 0%
C=CC(=O)Nc1cc(Nc2nccc(Nc3cc(Cl)c(F)cc3C(C)(C)O)n2)c(OC)cc1N1CC[C@@H](N(C)C)C1 | enzyme activity | inhibitor | – | – | 1 µM | inhibition | 11%
Oc1cccc(-c2nc(N3CCOCC3)c3oc4ncccc4c3n2)c1 | enzyme activity | inhibitor | – | – | 10 µM | remaining activity | 99%
Cc1cc(NC(=O)c2cccc3cc(-c4cccc5[nH]nc(N)c45)ccc23)ccc1F | enzyme activity | inhibitor | – | – | 0.1 µM | activity vs control | 103%
CCN1CCC2(CC1)NC(=O)c1c(c3ccc(Cl)c(Cl)c3n1C)C2C#N (racemic) | thermal stability | – | DSF | – | 10 µM | ΔTm | 0 °C
FC(F)c1nc2ccccc2n1-c1nc(N2CCOCC2)nc(N2CCOCC2)n1 | enzyme activity | inhibitor | – | – | 10 µM | remaining activity | 96%
CC(C)(C)c1nc2c(s1)c1nc(N)ncc1c1ccc(NS(=O)(=O)c3c(F)cccc3F)c(F)c12 | enzyme activity | inhibitor | radiometric | – | 1 µM | remaining activity | 88%
FC(F)(F)Oc1cccc(-c2cnc3ccc(-c4ccncc4)nn23)c1 | enzyme activity | inhibitor | radiometric | – | 5 µM | activity vs control | 98%
CNC(=O)c1cc(Oc2ccc(NC(=O)Nc3ccc(Cl)c(C(F)(F)F)c3)cc2)ccn1 | enzyme activity | inhibitor | – | – | 0.3 µM | inhibition | -6%
COc1cc(Nc2cnc(C#N)c(O[C@H](C)CN(C)C)n2)ncc1-c1cnn(C)c1 | enzyme activity | inhibitor | radiometric | – | 10 µM | remaining activity | 87%
N#CC1c2c([nH]c3c(Cl)c(Cl)ccc23)C(=O)NC12CCCCC2 (racemic) | thermal stability | – | DSF | – | 10 µM | ΔTm | -0.1 °C
CCN1CCN(Cc2ccc(NC(=O)c3ccc(C)c(Oc4ccnc5[nH]ccc45)c3)cc2C(F)(F)F)CC1 | target engagement in cells | inhibitor | chemoproteomics | A-375 | 0.5 µM | inhibition | 0.084%
CC1(C)NC(=O)c2[nH]c3c(Cl)c(Cl)ccc3c2C1C#N (centres unmarked) | thermal stability | – | DSF | – | 10 µM | ΔTm | -0.3 °C
CCCS(=O)(=O)Nc1ccc(F)c(C(=O)c2c[nH]c3ncc(-c4ccc(Cl)cc4)cc23)c1F | enzyme activity | inhibitor | – | – | 1 µM | inhibition | < 10%
Nc1nc(NC2CCCCC2)sc1C(=O)c1ccccc1 | enzyme activity | inhibitor | – | – | 10 µM | remaining activity | 89%
Cc1ccc(Nc2nccc(N(C)c3ccc4c(C)n(C)nc4c3)n2)cc1S(N)(=O)=O | enzyme activity | inhibitor | – | – | 0.3 µM | inhibition | -7%
COc1cc(Cl)c(C(=O)N[C@@H](CN[C@H]2CC[C@@H](N)CC2)Cc2ccc(C#N)cc2)cc1-c1ccc(CN[C@H](C)c2ccc(C)cc2)o1 | enzyme activity | inhibitor | – | – | 1 µM | remaining activity | 80%
CNc1cc(Oc2cc(C(=O)Nc3cc(N4CCN(C)CC4)cc(C(F)(F)F)c3)ccc2C)ncn1 | target engagement in cells | inhibitor | chemoproteomics | Huh-7 | 1 µM | inhibition | -99.1%
CCN(CC)CCNC(=O)c1c(C)[nH]c(/C=C2\C(=O)Nc3ccc(F)cc32)c1C | enzyme activity | inhibitor | – | – | 0.3 µM | inhibition | -15%
Cn1c2c(Cl)c(Cl)ccc2c2cc[nH]c(=O)c21 | thermal stability | – | DSF | – | 10 µM | ΔTm | -0.3 °C
Cc1cnc(NC2CCOCC2)nc1-n1cnc(C(=O)NC(CN)c2cc(F)cc(Cl)c2)c1 (centres unmarked) | enzyme activity | inhibitor | radiometric | – | 1 µM | remaining activity | 108%
CN1CCC2(CC1)NC(=O)c1c(c3ccc(Cl)c(Cl)c3n1C)C2C#N (racemic) | thermal stability | – | DSF | – | 10 µM | ΔTm | -0.1 °C
COc1cc2ncnc(Nc3ccc(Oc4ccccc4)c(C)c3C)c2cc1OC | enzyme activity | inhibitor | – | – | 1 µM | inhibition | 1%
